PABP polyA inh: PABP poly(A) RNA binding inhibitors, primary screen, biochemical, fluorescence polarization, uHTS; 290,000 tested, 1% active; inhibition, % at 35 µM; AID 2014, 2009; call rule not given here;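 note: calls also rest on retests at 20 µM and on dose response follow-up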
Target sequence (P11940 whole entry, looked up): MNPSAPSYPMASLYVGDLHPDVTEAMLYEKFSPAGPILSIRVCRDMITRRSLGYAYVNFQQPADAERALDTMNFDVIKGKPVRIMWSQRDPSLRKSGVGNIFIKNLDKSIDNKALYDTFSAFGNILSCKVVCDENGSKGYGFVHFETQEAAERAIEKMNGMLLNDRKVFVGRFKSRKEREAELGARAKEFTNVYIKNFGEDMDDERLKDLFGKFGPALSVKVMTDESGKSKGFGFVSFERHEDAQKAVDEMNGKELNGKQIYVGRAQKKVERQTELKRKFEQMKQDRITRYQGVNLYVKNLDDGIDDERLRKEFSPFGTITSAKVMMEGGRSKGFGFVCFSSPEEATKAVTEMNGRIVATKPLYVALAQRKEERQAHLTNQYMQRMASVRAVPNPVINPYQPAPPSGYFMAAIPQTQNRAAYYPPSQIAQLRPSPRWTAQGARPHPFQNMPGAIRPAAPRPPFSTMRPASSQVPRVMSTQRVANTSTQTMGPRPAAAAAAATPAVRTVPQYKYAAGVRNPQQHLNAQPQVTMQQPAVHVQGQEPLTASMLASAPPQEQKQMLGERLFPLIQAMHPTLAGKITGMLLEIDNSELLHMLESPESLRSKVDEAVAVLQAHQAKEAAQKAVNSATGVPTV
DNA FID counter-1: compounds displacing fluorescent DNA intercalator, primary screen, artefact control for HCV NS3 helicase inhibitor project, biochemical, FID fluorescence; 290,000 tested, 0.17% active; DNA fluorescent intercalator displacement; inhibition, % at 7.9 µM;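 note: 0% = vehicle and 100% = reference compound; higher means more ethidium bromide displaced from hairpin DNA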
PABP1 MLLE inh: inhibitors of PABP1 MLLE–PAM2 peptide binding, primary screen, biochemical, fluorescence polarization, FITC-PAM2, GST-MLLE | Polyadenylate-binding protein 1 (Homo sapiens), P11940 | inhibition, % at 20 µM | 360,000 tested, 0.36% active; in the data active = inhibition above about 35%, passing the limit was not always enough;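 note: plate controls were DMSO wells with GST-MLLE for no effect and wells lacking GST-MLLE protein for full effect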
core dimer inh: inhibitors of HCV core protein dimerization, primary screen, biochemical, TR-FRET, high-throughput; TR-FRET GST/Flag-core106 dimerization, 1536-well; inhibition, % at 5 µM; 300,000 tested, 0.33% active;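 active = inhibition above the mean of all tested compounds plus 3 SD, set per screening campaign, cut at about 45% in these data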
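Assay system: tagged HCV core106 pair (GST and Flag); medium: KF-containing HEPES buffer, pH 7.45, DTT, CHAPS, BSA; also added: Eu donor and XL665 acceptor anti-tag antibodies; dosing: 5 µM single dose; timing: compound-protein-antibody incubation 4 h at 22.5 °C; signal: TR-FRET 671 and 617 nm emission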
HCV NS3 hel inh: inhibitors of HCV NS3 helicase, primary screen, biochemical, Cy5 molecular beacon fluorescence. Hepatitis C virus NS3 helicase. NS3 helicase DNA unwinding. inhibition, % at 10.9 µM. 290,000 tested, 0.56% active;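 active = inhibition above the mean of all tested compounds plus 3 SD, set per campaign, cut at about 35% in these data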;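 note: 0% = DMSO wells and 100% = thioflavine S control wells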
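Control set: DMSO versus 110 µM thioflavine S; Material: NS3 helicase fragment of HCV; Measured by: Cy5 fluorescence at 0 and 60 min, beacon hairpin quenching; Read-out basis: percent inhibition from t60/t0 fluorescence ratio; Times: reaction time 60 min, 25 °C; Repeats: single replicate; Compound dosing: single dose, 10.9 µM nominal final, DMSO 0.8% final.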
eIF4H FP inh: human eIF4H binding inhibitors, primary screen, translation initiation inhibitor project, biochemical, uHTS, fluorescence polarization; Eukaryotic translation initiation factor 4H (Homo sapiens), Q15056; AID 2012, 2009; 290,000 tested, 0.94% active; inhibition, % at 35 µM; eIF4H fluorescence polarization binding assay; call rule not given here;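 note: calls also rest on retests at 20 µM and on dose response follow-up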
NS3 helicase cf: HCV NS3 helicase inhibitors, retest, confirmation, biochemical, Cy5 molecular beacon fluorescence, triplicate | inhibition, % at 10.9 µM | AID 1943, 2009 | 1,600 tested, 31% active | shares compounds with HCV NS3 hel inh | NS3 helicase DNA unwinding;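 active = inhibition above the mean of all tested compounds plus 3 SD, cutoff set per campaign, cut at about 36% in these data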
DNA FID counter-2: compounds displacing fluorescent DNA intercalator, artefact control for HCV NS3 helicase inhibitor project, biochemical, FID fluorescence, triplicate; shares compounds with HCV NS3 hel inh; DNA fluorescent intercalator displacement; inhibition, % at 7.9 µM; 1,600 tested, 4% active; AID 1945, 2009;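 note: 0% = vehicle and 100% = reference compound; higher means more displacement of ethidium bromide from the DNA hairpin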
* hit, by the source's call; · = no result shown. This is a sample that favours compounds with a hit; in the whole collection about 2% have one here. Cut-off read from the data, not from the text of the source, unless noted: active = inhibition above about 37%; inactive = the rest.

SMILES	PABP polyA inh	DNA FID counter-1	PABP1 MLLE inh	core dimer inh	HCV NS3 hel inh	eIF4H FP inh	NS3 helicase cf	DNA FID counter-2
COc1ccccc1/C=C/C=N/n1c(-c2n[nH]c3c2CCC3)n[nH]c1=S	4	-8	-37	4	12	6	·	·
Cc1cc(/C=C(\C#N)C(=O)Nc2ccccc2)c(C)n1-c1cccnc1	87	-10	11	16	-3	6	·	·
CC(=O)C1=C(O)C(=O)N(Cc2ccccc2)C1c1ccc(Br)cc1 (centres undefined)	13	-29	-14	9	41*	-8	22	-9
O=C(O)c1cccnc1SCc1cccc(Br)c1	-7	-17	10	-3	38*	-1	-13	27
NC(=O)c1sc2nc3c(c(-c4ccco4)c2c1N)CCC3	83*	-12	16	2	58*	97*	-27	8
O=C(Nc1ccc(F)c(Cl)c1)C1Cc2c(-c3ccccc3Oc3ccccc3)ccnc2O1 (centres undefined)	·	·	-5	·	·	·	·	·
Cc1ccc(Cl)cc1N1CCN(C(=O)Cn2ncn3cccc3c2=O)CC1	0	-31	2	-2	-1	0	·	·
Cc1cc(-n2c(C)cc(C(=O)CSc3ccc4c(c3)OCCO4)c2C)no1	1	-16	15	5	37*	3	0	-23
CCc1cc(=O)oc2c3c(cc(OCC(=O)NC4CC4)c12)OC(C)(C)CC3	-6	-20	11	0	42*	-3	-8	-37
Oc1c(Cl)cc(CN2CCCCC2)c2cccnc12	-2	-6	5	-9	37*	47	-8	7
COc1ccccc1CCC(=O)Nc1ccc(S(=O)(=O)Nc2ncccn2)cc1	·	·	-28	·	·	·	·	·
Cc1c(C(=O)OCC(C)C)[nH]c2c1C(=O)CC(c1ccco1)C2 (centres undefined)	-16	-14	-12	47*	37*	22	-11	-10
CCOC(=O)[C@@H](NC(=O)CC[C@H]1O[C@@H](n2ccc(=O)[nH]c2=O)[C@H](O)[C@@H]1O)C(C)C	·	·	19	·	·	·	·	·
Cc1ccc(C(=O)/C=C/c2ccc(-c3ccccc3[N+](=O)[O-])o2)cc1	33	-19	21	6	37*	19	39*	17
S=c1nc(COc2ccccc2)[nH]c2ccccc12	0	-13	16	31	42*	-8	-12	3
CC1(C(=O)NC2CCCCCC2)CCN1C(=O)C1(c2ccccc2)CC1 (centres undefined)	·	·	12	·	·	·	·	·
Brc1ccc(-c2csc(/N=C/N3CCOCC3)n2)cc1	-2	1	3	1	-7	1	·	·
COc1cc([N+](=O)[O-])cc(/C=N/NC(=O)C(C)Nc2cccc3ccccc23)c1O (centres undefined)	-1	-5	1	-12	37*	35	39*	16
O=C(NNC(=S)NC(=O)c1ccccc1[N+](=O)[O-])c1ccccc1[N+](=O)[O-]	8	-8	18	2	0	16	·	·
CC1(C)CC(=O)C2=C(C1)N(c1ccc(F)cc1)C(=O)C2(NC(=O)c1ccccc1)C(F)(F)F (centres undefined)	-2	3	·	-1	49*	-1	-7	10
Cc1cc(C)c2nc(-c3ccccn3)cc(C(=O)Nc3ccc(S(=O)(=O)Nc4cc(C)on4)cc3)c2c1	24	-14	1	37	23	56	·	·
O=C(O)c1cccc(S(=O)(=O)N2CCCC(c3nc4c(nnn4Cc4ccc(F)cc4)c(=O)[nH]3)C2)c1 (centres undefined)	18	-15	6	1	40*	-7	-1	-25
